Experiment [1] has as its target Aurora kinase B (Homo sapiens) (UniProt Q96GD4). Briefly: Inhibition of aurora B assessed as residual activity at 10 uM. The essentials: (§1)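 Panel screen by radioactive kinase assay at a single inhibitor concentration. Score is the percent activity remaining relative to DMSO controls (100%).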
Experiment [2] deals with Misshapen-like kinase 1 (Homo sapiens) (UniProt Q8N4C8). Briefly: Inhibition of MINK1 assessed as residual activity at 10 uM. Put shortly: (§2)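 Kinase panel screen run as a radioactive activity assay at single compound concentration. Score reported as percent activity remaining relative to DMSO controls (100%).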
Experiment [3] addresses T1, Eukaryotic elongation factor 2 kinase (Homo sapiens) (UniProt O00418).
T1 sequence (whole entry): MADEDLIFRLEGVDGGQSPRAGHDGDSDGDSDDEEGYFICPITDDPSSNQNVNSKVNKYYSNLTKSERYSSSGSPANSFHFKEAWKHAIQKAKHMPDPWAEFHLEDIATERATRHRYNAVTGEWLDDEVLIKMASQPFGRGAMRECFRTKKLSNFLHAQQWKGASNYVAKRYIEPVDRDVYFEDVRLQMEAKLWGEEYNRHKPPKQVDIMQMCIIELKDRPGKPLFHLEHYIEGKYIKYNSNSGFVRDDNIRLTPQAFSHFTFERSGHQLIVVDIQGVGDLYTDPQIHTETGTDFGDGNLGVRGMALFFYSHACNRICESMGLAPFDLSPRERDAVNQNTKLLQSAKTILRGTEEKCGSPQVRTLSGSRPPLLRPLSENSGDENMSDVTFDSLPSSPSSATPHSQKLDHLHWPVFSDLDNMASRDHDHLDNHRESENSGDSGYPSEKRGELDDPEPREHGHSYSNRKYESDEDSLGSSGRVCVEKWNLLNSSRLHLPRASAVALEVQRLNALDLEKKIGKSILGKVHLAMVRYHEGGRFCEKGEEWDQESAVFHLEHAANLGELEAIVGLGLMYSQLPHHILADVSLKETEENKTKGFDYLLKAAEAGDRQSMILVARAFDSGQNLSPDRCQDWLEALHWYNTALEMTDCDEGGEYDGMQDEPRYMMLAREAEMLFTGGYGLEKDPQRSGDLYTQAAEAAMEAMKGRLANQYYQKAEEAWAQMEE
Briefly: Inhibition of EF2K assessed as residual activity at 10 uM. The essentials:
as §2

The target of experiment [4] is Serine/threonine-protein kinase PAK 4 (Homo sapiens) (UniProt O96013). The experiment in a line: Inhibition of PAK4 assessed as residual activity at 10 uM. The essentials:
as §1

In experiment [5] the target is Serine/threonine-protein kinase 26 (Homo sapiens) (UniProt Q9P289). The experiment in a line: Inhibition of MST4 assessed as residual activity at 10 uM. The essentials: as §1
Experiment [6] deals with T2, MAP/microtubule affinity-regulating kinase 4 (Homo sapiens) (UniProt Q96L34).
T2 sequence (whole entry): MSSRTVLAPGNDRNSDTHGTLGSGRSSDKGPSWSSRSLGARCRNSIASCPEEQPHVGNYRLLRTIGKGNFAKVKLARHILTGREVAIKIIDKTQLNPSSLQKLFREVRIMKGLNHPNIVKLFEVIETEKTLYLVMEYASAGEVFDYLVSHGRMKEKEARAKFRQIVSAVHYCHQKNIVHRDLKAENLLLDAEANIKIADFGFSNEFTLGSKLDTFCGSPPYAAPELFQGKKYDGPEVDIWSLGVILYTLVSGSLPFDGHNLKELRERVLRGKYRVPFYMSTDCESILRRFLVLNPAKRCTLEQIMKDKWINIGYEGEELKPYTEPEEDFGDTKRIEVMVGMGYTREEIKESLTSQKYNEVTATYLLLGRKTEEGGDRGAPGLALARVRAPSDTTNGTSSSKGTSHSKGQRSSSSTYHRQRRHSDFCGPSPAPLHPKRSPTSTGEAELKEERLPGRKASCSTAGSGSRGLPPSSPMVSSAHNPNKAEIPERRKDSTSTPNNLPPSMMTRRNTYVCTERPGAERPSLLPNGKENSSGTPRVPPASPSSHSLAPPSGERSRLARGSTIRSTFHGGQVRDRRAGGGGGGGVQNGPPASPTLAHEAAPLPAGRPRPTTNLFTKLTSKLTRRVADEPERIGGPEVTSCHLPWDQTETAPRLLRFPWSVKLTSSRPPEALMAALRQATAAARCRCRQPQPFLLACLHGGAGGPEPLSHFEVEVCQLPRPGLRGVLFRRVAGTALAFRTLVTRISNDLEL
The experiment in a line: Inhibition of MARK4 assessed as residual activity at 10 uM. The essentials:
as §2

The nature of experiment [7]: Inhibition of PKA assessed as residual activity at 10 uM. Put shortly: as §1
Experiment [8] addresses MAP kinase-activated protein kinase 2 (Homo sapiens) (UniProt P49137). Briefly: Inhibition of MAPKAPK2 assessed as residual activity at 10 uM. Put shortly:
as §2

For experiment [9], the target named is T3, MAP kinase-activated protein kinase 5 (Homo sapiens) (UniProt Q8IW41).
T3 sequence (whole entry): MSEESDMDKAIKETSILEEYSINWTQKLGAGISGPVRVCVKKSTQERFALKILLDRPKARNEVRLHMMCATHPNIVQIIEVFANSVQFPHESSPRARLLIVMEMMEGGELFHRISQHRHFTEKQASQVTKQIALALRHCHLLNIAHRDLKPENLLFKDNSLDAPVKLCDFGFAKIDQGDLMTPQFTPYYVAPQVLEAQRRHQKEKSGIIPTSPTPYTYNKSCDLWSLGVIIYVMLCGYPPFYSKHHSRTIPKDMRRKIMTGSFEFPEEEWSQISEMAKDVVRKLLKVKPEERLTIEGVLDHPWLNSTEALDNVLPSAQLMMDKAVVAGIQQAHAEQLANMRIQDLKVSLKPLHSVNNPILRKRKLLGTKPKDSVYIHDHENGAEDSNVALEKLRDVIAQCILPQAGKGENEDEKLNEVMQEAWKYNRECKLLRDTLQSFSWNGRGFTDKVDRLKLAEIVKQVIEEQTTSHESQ
The experiment in a line: Inhibition of PRAK assessed as residual activity at 10 uM. Put shortly:
as §1

The target of experiment [10] is Glycogen synthase kinase-3 beta (Homo sapiens) (UniProt P49841). Briefly: Inhibition of GSK3-beta assessed as residual activity at 10 uM. The essentials:
as §2

The target of experiment [11] is Serine/threonine-protein kinase Nek6 (Homo sapiens) (UniProt Q9HC98). Briefly: Inhibition of NEK6 assessed as residual activity at 10 uM. The essentials:
as §1

Sequence of Serine/threonine-protein kinase 26 (Homo sapiens) (Q9P289 2-416 limits assumed): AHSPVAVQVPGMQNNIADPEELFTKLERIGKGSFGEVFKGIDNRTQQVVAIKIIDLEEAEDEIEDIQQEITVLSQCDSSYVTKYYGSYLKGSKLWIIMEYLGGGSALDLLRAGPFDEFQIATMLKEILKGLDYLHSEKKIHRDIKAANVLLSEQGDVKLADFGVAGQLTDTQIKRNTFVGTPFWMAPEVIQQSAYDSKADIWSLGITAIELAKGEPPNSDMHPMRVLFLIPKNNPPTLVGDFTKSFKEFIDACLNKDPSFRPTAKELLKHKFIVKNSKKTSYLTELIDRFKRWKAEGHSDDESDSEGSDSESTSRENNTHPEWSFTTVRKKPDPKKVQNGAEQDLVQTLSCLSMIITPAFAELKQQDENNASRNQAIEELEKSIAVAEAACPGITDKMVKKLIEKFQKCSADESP
Sequence of Serine/threonine-protein kinase PAK 4 (Homo sapiens) (O96013 whole entry, looked up): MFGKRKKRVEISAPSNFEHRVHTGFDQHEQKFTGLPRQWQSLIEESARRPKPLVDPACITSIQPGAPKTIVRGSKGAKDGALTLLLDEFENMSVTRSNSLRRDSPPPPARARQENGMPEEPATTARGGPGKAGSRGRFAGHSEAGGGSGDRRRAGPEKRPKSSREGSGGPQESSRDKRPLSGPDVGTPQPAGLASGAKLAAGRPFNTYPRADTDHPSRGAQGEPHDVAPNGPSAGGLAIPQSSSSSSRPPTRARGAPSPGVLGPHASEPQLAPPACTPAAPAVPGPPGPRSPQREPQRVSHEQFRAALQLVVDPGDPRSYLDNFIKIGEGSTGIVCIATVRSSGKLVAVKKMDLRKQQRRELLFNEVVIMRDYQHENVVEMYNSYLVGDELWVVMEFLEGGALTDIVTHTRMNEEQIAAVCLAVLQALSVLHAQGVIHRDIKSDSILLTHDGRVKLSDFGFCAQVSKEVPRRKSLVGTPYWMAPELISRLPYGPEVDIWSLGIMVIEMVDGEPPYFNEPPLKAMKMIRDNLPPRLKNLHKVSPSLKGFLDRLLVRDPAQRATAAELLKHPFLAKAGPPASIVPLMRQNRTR
Sequence of Glycogen synthase kinase-3 beta (Homo sapiens) (P49841 whole entry, looked up): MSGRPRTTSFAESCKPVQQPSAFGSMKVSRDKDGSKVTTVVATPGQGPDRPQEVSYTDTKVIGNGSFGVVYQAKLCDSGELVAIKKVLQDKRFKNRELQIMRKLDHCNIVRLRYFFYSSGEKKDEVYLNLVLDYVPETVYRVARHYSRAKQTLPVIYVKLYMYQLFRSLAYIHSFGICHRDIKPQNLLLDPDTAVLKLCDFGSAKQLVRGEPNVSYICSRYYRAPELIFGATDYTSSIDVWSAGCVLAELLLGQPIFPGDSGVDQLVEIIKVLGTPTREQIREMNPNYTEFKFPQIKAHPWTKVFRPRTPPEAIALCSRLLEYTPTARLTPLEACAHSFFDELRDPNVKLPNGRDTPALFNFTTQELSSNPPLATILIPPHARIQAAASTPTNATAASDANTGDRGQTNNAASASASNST
Sequence of Misshapen-like kinase 1 (Homo sapiens) (Q8N4C8 whole entry, looked up): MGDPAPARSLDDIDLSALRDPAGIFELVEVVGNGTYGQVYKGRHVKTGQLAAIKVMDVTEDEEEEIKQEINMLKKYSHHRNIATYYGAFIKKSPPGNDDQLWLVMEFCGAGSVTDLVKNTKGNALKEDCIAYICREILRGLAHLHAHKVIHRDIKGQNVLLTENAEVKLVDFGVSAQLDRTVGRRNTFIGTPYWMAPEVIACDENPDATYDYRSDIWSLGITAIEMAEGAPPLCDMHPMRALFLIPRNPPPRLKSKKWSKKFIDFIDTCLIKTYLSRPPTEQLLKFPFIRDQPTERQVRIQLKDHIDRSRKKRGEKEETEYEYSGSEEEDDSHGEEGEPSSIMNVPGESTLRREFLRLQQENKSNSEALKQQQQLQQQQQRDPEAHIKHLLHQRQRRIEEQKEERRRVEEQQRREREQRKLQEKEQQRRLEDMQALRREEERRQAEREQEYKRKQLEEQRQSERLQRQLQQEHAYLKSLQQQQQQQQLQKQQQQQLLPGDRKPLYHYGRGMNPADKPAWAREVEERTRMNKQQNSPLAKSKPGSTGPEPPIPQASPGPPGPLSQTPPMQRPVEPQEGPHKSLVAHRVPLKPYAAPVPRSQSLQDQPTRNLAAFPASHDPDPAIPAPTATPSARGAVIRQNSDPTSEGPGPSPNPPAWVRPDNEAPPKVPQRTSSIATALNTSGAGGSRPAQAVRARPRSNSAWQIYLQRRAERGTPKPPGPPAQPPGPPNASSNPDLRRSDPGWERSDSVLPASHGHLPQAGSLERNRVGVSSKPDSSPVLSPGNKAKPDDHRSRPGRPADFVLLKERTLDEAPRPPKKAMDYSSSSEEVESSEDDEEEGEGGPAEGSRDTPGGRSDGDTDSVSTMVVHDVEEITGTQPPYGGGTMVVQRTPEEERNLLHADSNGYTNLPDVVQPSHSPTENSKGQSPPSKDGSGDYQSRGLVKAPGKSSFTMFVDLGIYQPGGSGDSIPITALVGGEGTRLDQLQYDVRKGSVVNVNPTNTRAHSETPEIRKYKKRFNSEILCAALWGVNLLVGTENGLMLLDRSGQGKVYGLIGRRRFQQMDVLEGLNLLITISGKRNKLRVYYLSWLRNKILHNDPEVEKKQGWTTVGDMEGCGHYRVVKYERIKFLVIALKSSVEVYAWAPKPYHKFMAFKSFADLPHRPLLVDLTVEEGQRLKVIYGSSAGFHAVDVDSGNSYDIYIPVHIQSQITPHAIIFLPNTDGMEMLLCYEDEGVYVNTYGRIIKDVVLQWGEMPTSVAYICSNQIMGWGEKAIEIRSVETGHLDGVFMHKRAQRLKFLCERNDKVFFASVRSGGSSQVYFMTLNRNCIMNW
Sequence of Aurora kinase B (Homo sapiens) (Q96GD4 whole entry): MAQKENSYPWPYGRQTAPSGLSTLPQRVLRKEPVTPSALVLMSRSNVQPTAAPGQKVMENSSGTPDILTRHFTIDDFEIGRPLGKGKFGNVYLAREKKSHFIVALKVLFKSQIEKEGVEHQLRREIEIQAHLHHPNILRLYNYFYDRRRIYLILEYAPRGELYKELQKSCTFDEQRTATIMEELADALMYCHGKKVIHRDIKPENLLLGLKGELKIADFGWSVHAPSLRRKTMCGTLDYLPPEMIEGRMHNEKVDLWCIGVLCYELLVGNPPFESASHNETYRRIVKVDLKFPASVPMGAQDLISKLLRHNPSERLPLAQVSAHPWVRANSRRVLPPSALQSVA
Sequence of MAP kinase-activated protein kinase 2 (Homo sapiens) (P49137 whole entry, looked up): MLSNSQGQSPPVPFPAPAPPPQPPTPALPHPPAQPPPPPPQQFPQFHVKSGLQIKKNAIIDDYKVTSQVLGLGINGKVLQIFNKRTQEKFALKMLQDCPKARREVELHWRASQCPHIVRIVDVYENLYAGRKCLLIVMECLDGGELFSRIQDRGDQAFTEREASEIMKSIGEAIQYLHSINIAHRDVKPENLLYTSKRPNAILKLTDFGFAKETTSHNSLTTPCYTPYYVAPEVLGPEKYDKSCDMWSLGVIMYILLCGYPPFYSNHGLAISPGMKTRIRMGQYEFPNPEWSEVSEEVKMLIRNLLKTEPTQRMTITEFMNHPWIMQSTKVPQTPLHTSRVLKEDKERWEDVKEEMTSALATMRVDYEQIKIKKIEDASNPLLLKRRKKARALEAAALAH
Sequence of Serine/threonine-protein kinase Nek6 (Homo sapiens) (Q9HC98 whole entry): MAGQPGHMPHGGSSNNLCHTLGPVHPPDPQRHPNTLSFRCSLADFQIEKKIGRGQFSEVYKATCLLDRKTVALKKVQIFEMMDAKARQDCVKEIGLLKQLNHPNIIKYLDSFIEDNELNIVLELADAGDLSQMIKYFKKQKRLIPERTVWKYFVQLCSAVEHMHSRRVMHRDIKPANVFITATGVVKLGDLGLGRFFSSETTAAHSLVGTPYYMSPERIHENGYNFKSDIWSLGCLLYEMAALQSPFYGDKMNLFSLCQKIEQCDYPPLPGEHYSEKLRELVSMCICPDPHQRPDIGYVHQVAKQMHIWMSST

For `CN1CCN(CCC(=O)Nc2ccc3c(C#N)cnc(Nc4cccc(Br)c4)c3c2)CC1`, the Activity was 42% in experiment [1]; 54% in [2]; 47% in experiment [3]; 86% in [4]; 92% in experiment [5]; 100% in experiment [6]. Besides, the Activity in experiment [7], in experiment [8], in experiment [9], in experiment [10] and in [11] was 100% throughout.

For the compound `CN(C)CCCC(=O)Nc1ccc2c(C#N)cnc(Nc3cccc(Br)c3)c2c1`, the Activity was 41% in [1]; 59% in experiment [2]; 78% in experiment [3]; 94% in experiment [4]; 99% in [5]; 100% in experiment [6]. The Activity in experiment [7], in experiment [8], in [9], in [10] and in experiment [11] was 100% in each case.

In the case of `CN(C)C/C=C/C(=O)Nc1ccc2c(C#N)cnc(Nc3cccc(Br)c3)c2c1`, the Activity in experiment [1] turned out to be 33%; in experiment [2], 58%; in experiment [3], 88%; in [4] it was 82%; in [5], 81%; in experiment [6], 82%. Moreover, the Activity in experiment [7] is 100%; in [8], 97%; in experiment [9] it was 88%; in experiment [10] it was 78%; in experiment [11], 81%.

The record behind these values is ChEMBL document CHEMBL1641579, “Synthesis and biological evaluation of 7-substituted-1-(3-bromophenylamino)isoquinoline-4-carbonitriles as inhibitors of myosin light chain kinase and epidermal growth factor receptor” (Bioorg Med Chem, 2011).
